Key:
Conditions in all cases: in vivo
[1] = system: Blood; test: Biodistribution in blood of B16F0 tumor bearing C57BL/6J mouse at 0.37-0.74 MBq, iv after 24 hrs; type: ADME, organism-based
Procedure, shortened: (§1)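 Female C57BL/6J mice (15-18 g) were given B16F0 cells subcutaneously in the left flank (0.1 mL of 3 × 10⁶ viable cells/mL in Ca²⁺/Mg²⁺-free PBS) at 6-7 weeks and used after ten days. [¹²³I]benzamide (0.37-0.74 MBq, 100 µL, saline) was injected via the tail vein. Groups of n = 5 were killed by CO₂ and cervical dislocation. Organs were weighed and γ-counted, and the carcass was counted too.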

[2] = Biodistribution in melanoma of B16F0 tumor bearing C57BL/6J mouse at 0.37-0.74 MBq, iv after 1 hr; type: ADME, organism-based, B16-F0; procedure, shortened: as §1
[3] = Biodistribution in melanoma of B16F0 tumor bearing C57BL/6J mouse at 0.37-0.74 MBq, iv after 6 hrs; type: ADME, organism-based, B16-F0
Procedure, shortened: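 Female C57BL/6J mice (15-18 g) carrying s.c. B16F0 flank tumors (0.1 mL of 3 × 10⁶ viable cells per mL in Ca²⁺/Mg²⁺-free PBS, inoculated at 6-7 weeks, used 10 days later). [¹²³I]tracer 0.37-0.74 MBq in saline, 100 µL, tail-vein i.v. Groups of n = 5 killed at 1-72 h. Organs weighed and γ-counted, carcass activity also counted, values as %ID/g.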

[4] = Biodistribution in melanoma of B16F0 tumor bearing C57BL/6J mouse at 0.37-0.74 MBq, iv after 24 hrs; type: ADME, organism-based, B16-F0; procedure, shortened: as §1
[5] = system: Liver; test: Biodistribution in liver of B16F0 tumor bearing C57BL/6J mouse at 0.37-0.74 MBq, iv after 1 hr; type: ADME, organism-based; procedure, shortened: as §1
[6] = system: Liver; test: Biodistribution in liver of B16F0 tumor bearing C57BL/6J mouse at 0.37-0.74 MBq, iv after 6 hrs; type: ADME, organism-based; procedure, shortened: as §1
[7] = system: Liver; test: Biodistribution in liver of B16F0 tumor bearing C57BL/6J mouse at 0.37-0.74 MBq, iv after 24 hrs; type: ADME, organism-based; procedure, shortened: as §1
[8] = system: Kidney; test: Biodistribution in kidney of B16F0 tumor bearing C57BL/6J mouse at 0.37-0.74 MBq, iv after 1 hr; type: ADME, organism-based; procedure, shortened: as §1
[9] = system: Kidney; test: Biodistribution in kidney of B16F0 tumor bearing C57BL/6J mouse at 0.37-0.74 MBq, iv after 6 hrs; type: ADME, organism-based; procedure, shortened: as §1
[10] = system: Kidney; test: Biodistribution in kidney of B16F0 tumor bearing C57BL/6J mouse at 0.37-0.74 MBq, iv after 24 hrs; type: ADME, organism-based; procedure, shortened: as §1
[11] = system: Lung; test: Biodistribution in lung of B16F0 tumor bearing C57BL/6J mouse at 0.37-0.74 MBq, iv after 1 hr; type: ADME, organism-based; procedure, shortened: as §1
[12] = system: Lung; test: Biodistribution in lung of B16F0 tumor bearing C57BL/6J mouse at 0.37-0.74 MBq, iv after 6 hrs; type: ADME, organism-based; procedure, shortened: as §1
[13] = system: Lung; test: Biodistribution in lung of B16F0 tumor bearing C57BL/6J mouse at 0.37-0.74 MBq, iv after 24 hrs; type: ADME, organism-based; procedure, shortened: as §1
[14] = system: Heart; test: Biodistribution in heart of B16F0 tumor bearing C57BL/6J mouse at 0.37-0.74 MBq, iv after 1 hr; type: ADME, organism-based; procedure, shortened: as §1
[15] = system: Heart; test: Biodistribution in heart of B16F0 tumor bearing C57BL/6J mouse at 0.37-0.74 MBq, iv after 6 hrs; type: ADME, organism-based; procedure, shortened: as §1
[16] = system: Heart; test: Biodistribution in heart of B16F0 tumor bearing C57BL/6J mouse at 0.37-0.74 MBq, iv after 24 hrs; type: ADME, organism-based; procedure, shortened: as §1
[17] = system: Brain; test: Biodistribution in brain of B16F0 tumor bearing C57BL/6J mouse at 0.37-0.74 MBq, iv after 1 hr; type: ADME, organism-based; procedure, shortened: as §1
[18] = system: Brain; test: Biodistribution in brain of B16F0 tumor bearing C57BL/6J mouse at 0.37-0.74 MBq, iv after 6 hrs; type: ADME, organism-based; procedure, shortened: as §1
[19] = system: Blood; test: Biodistribution in blood of B16F0 tumor bearing C57BL/6J mouse at 0.37-0.74 MBq, iv after 1 hr; type: ADME, organism-based; procedure, shortened: as §1
[20] = system: Blood; test: Biodistribution in blood of B16F0 tumor bearing C57BL/6J mouse at 0.37-0.74 MBq, iv after 6 hrs; type: ADME, organism-based; procedure, shortened: as §1
[21] = system: Brain; test: Biodistribution in brain of B16F0 tumor bearing C57BL/6J mouse at 0.37-0.74 MBq, iv after 24 hrs; type: ADME, organism-based; procedure, shortened: as §1

Drug uptake [1] [% ID/g]	Drug uptake [2] [% ID/g]	Drug uptake [3] [% ID/g]	Drug uptake [4] [% ID/g]	Drug uptake [5] [% ID/g]	Drug uptake [6] [% ID/g]	Drug uptake [7] [% ID/g]	Drug uptake [8] [% ID/g]	Drug uptake [9] [% ID/g]	Drug uptake [10] [% ID/g]	Drug uptake [11] [% ID/g]	Drug uptake [12] [% ID/g]	Drug uptake [13] [% ID/g]	Drug uptake [14] [% ID/g]	Drug uptake [15] [% ID/g]	Drug uptake [16] [% ID/g]	Drug uptake [17] [% ID/g]	Drug uptake [18] [% ID/g]	Drug uptake [19] [% ID/g]	Drug uptake [20] [% ID/g]	Structure (SMILES)	also measured
0.02	3.4	2.8	1.4	7.1	0.8	0.19	3.7	0.67	0.03	2.6	0.68	0.04	0.94	0.3	0.03	0.08	0.03	1.92	0.78	COc1cc(NC(C)=O)c([123I])cc1C(=O)NCCCCN1CC2CCC1C2 (stereo not given)	
0.05	3.4	3.4	2.2	6	1.3	0.45	3.26	0.46	0.05	2	0.45	0.04	0.64	0.28	0.06	0.04	0.02	0.84	0.47	CCCCNCCCCNC(=O)c1cc([123I])c(NC(C)=O)cc1OC	

Second part, the compound before the results:

Structure (SMILES)	Drug uptake [1] [% ID/g]	Drug uptake [2] [% ID/g]	Drug uptake [3] [% ID/g]	Drug uptake [4] [% ID/g]	Drug uptake [5] [% ID/g]	Drug uptake [6] [% ID/g]	Drug uptake [7] [% ID/g]	Drug uptake [8] [% ID/g]	Drug uptake [9] [% ID/g]	Drug uptake [10] [% ID/g]	Drug uptake [11] [% ID/g]	Drug uptake [12] [% ID/g]	Drug uptake [13] [% ID/g]	Drug uptake [14] [% ID/g]	Drug uptake [15] [% ID/g]	Drug uptake [16] [% ID/g]	Drug uptake [17] [% ID/g]	Drug uptake [18] [% ID/g]	Drug uptake [19] [% ID/g]	Drug uptake [20] [% ID/g]	also measured
CCN(CC)CCNC(=O)c1cc([123I])c(NS(C)(=O)=O)cc1OC	0.01	5.4	3.6	1.7	2.3	1.2	0.28	1.3	0.49	0.06	0.67	0.38	0.03	0.42	0.19	0.04	0.05	0.02	0.77	0.49	
COc1cc(NC(C)=O)c([123I])cc1C(=O)NCCCCN(C)C(C)C	0.02	5.5	6	3.7	9.5	1.5	0.42	5.7	0.69	0.06	1.5	0.5	0.06	0.84	0.3	0.07	0.07	0.03	1.3	0.68	Drug uptake [21]: 0.07 % ID/g
CCN(CC)CCNC(=O)c1cc([123I])c(NS(=O)(=O)c2ccc(C)cc2)cc1OC	0.05	4.2	2.6	1.4	3.8	1.5	0.21	1.2	0.36	0.06	0.62	0.22	0.05	0.28	0.11	0.03	0.03		0.74	0.33	
